Test results published in ChEMBL document CHEMBL5149972, “Novel Antimalarial Tetrazoles and Amides Active against the Hemoglobin Degradation Pathway in Plasmodium falciparum” (J Med Chem, 2021).
Converted amounts (≈) assume the structure as drawn. The source made the active and inactive calls. The calls are words filed in the database; no cut-off is given here.

Assays:
Plasmodium falciparum [1] = test: Antiplasmodial activity against drug resistant Plasmodium falciparum Dd2 infected in human RBC assessed as parasite growth inhibition incubated for 72 hrs by SYBR Green dye based fluorescence assay; type: functional, organism-based; conditions: Plasmodium falciparum, Dd2, Erythrocyte, 72 h
In short: (§1)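 Blood-stage cultures at 2% hematocrit, human O+ RBCs, RPMI 1640 + 25 mM HEPES, 0.5% Albumax-I, 23 mM bicarbonate, 92 μM hypoxanthine. Start at 0.5% parasitemia; 72 h at 37°C, 5% CO₂; freeze-thaw, then SYBR Green in saponin/Triton lysis buffer, 4 h RT dark; fluorescence ex 485/em 535 nm. 10-point curves, technical duplicates or triplicates, final 0.5% DMSO; four-parameter fit gives EC₅₀; mean ± std dev of biological replicates.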

Plasmodium berghei = test: Antiplasmodial activity against liver stage Plasmodium berghei ANKA expressing GFP-Luc-SMCO infected in human HepG2-A16-CD81EGFP cells assessed as reduction in liver-stage development of luciferase-expressing parasite by luciferase reporter gene based bioluminescence assay; type: functional, organism-based
In short: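 Pb-Luc (P. berghei ANKA-GFP-Luc-SMCON) sporozoites infect HepG2-A16-CD81EGFP cells in phenol red-free DMEM with 5% FBS, glutamine, penicillin/streptomycin; compounds scored for blocking liver-stage development by luciferase signal.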

HepG2 = test: (§2) Cytotoxicity against human HepG2 cells assessed as reduction in cell viability incubated for 72 hrs by CellTiter-Glo assay; type: toxicity, cell-based; conditions: hepg2, 72 h
[2] = Kinetic solubility of compound in PBS at pH 6.5 by HPLC analysis; type: physicochemical; conditions: read-out: Kinetic_solubility
Plasmodium falciparum [3] = test: Antiplasmodial activity against Plasmodium falciparum mature stage V gametocyte assessed as inhibition of male gametocyte formation at 25 uM by luciferase reporter assay; type: functional, organism-based
[4] = Kinetic solubility of compound in PBS at pH 2 by HPLC analysis; type: physicochemical; conditions: read-out: Kinetic_solubility
Plasmodium falciparum [5] = test: Antiplasmodial activity against Plasmodium falciparum mature stage V gametocyte assessed as inhibition of female gametocyte formation by luciferase reporter assay; type: functional, organism-based
Plasmodium falciparum [6] = test: Antiplasmodial activity against asexual blood stage Plasmodium falciparum 3D7 infected in human RBC assessed as parasite growth inhibition incubated for 72 hrs by SYBR Green dye based fluorescence assay; type: functional, organism-based; conditions: Plasmodium falciparum, 3D7, Erythrocyte, 72 h; in short: as §1
[7] = Metabolic stability in human liver microsomes assessed as intrinsic clearance per mg of protein at 1 uM incubated for 60 mins presence of NADPH regenerating buffer system by LC-MS analysis; type: ADME, Microsome; conditions: 1 h
Plasmodium falciparum [8] = test: Inhibition of hemozoin formation in sorbitol-synchronized early ring stage plasmodium falciparum NF54 trophozoites assessed as increase in free heme level at 0.5 to 3 times EC50 incubated for 32 hrs by flow cytometry analysis; type: functional; conditions: DDE = dose-dependent effect
Plasmodium falciparum [9] = test: Antiplasmodial activity against Plasmodium falciparum NF54 expressing transgenic luciferase assessed as parasite kill rate at trophozoite stage incubated for 72 hrs by bioluminescence relative rate of kill (BRRoK) assay; type: functional, organism-based; conditions: RBC
Hemozoin = test: Inhibition of Beta-hematin assessed as bis-pyridyl-Fe(III)PPIX complex formation incubated for 5 hrs by NP40 detergent-mediated colorimetric assay
Plasmodium falciparum [10] = test: Antiplasmodial activity against Plasmodium falciparum NF54 expressing transgenic luciferase assessed as parasite kill rate at trophozoite stage incubated for 6 hrs by bioluminescence relative rate of kill (BRRoK) assay; type: functional, organism-based; conditions: RBC
Plasmodium falciparum [11] = test: Antiplasmodial activity against Plasmodium falciparum 3D7 infected in human RBC assessed as parasite growth inhibition incubated for 48 hrs by 3H-hypoxanthine incorporation assay; type: functional, organism-based; conditions: 3D7, Erythrocyte
[12] = as §2; type: toxicity, cell-based; conditions: HepG2 cells
Plasmodium falciparum [13] = test: Inhibition of hemozoin formation in sorbitol-synchronized early ring stage plasmodium falciparum NF54 trophozoites assessed as decrease in free hemozoin level at 0.5 to 3 times EC50 incubated for 32 hrs by flow cytometry analysis; type: functional; conditions: DDE = dose-dependent effect
Plasmodium falciparum [14] = test: Inhibition of hemozoin formation in sorbitol-synchronized early ring stage plasmodium falciparum NF54 trophozoites assessed as decrease in free hemozoin-Fe level at 0.5 to 3 times EC50 incubated for 32 hrs by flow cytometry analysis; type: functional; conditions: DDE = dose-dependent effect
Plasmodium falciparum [15] = test: Inhibition of hemozoin formation in sorbitol-synchronized early ring stage plasmodium falciparum NF54 trophozoites assessed as increase in free heme-Fe level at 0.5 to 3 times EC50 incubated for 32 hrs by flow cytometry analysis; type: functional; conditions: DDE = dose-dependent effect
[16] = Inhibition of hemozoin formation in sorbitol-synchronized early ring stage plasmodium falciparum NF54 trophozoites assessed as fold increase in free heme-Fe level at 3 times EC50 incubated for 32 hrs by flow cytometry analysis; type: functional
In short: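 Trophozoites were saponin-released (0.05%), PBS-washed, counted by flow cytometry, then hypotonically lysed and sonicated. Heme was fractionated with HEPES, SDS, pyridine and NaOH and read as Fe(III)heme–pyridine absorbance against a heme standard curve (fg/cell). Three biological replicates; Student's t-test.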

Plasmodium falciparum [17] = test: Antiplasmodial activity against lab-derived […] resistant Plasmodium falciparum Dd2-PfeEF2 mutant infected in human RBC assessed as parasite growth inhibition incubated for 72 hrs by SYBR Green dye based fluorescence assay; type: functional, organism-based; conditions: Erythrocyte
Plasmodium falciparum [18] = test: Antiplasmodial activity against chloroquine and pyrimethamine resistant Plasmodium falciparum Dd2 infected in human RBC assessed as parasite growth inhibition incubated for 72 hrs by SYBR Green dye based fluorescence assay; type: functional, organism-based; conditions: Dd2, Erythrocyte
In short: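 O+ human RBCs at 2% hematocrit and 0.5% starting parasitemia, in RPMI 1640 with 25 mM HEPES, 0.5% Albumax-I, bicarbonate and hypoxanthine. Serial dilutions in triplicate, 0.5% DMSO final, 72 h at 37°C, 5% CO2. Frozen at −80°C, lysed with SYBR Green in saponin/Triton buffer for 4 h in the dark. Ex 485/em 535 nm. EC50 from four-parameter fit; biphasic fit where curves were biphasic.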

Plasmodium falciparum [19] = test: Antiplasmodial activity against lab-derived DSM265 resistant Plasmodium falciparum Dd2-PfDHODH mutant infected in human RBC assessed as parasite growth inhibition incubated for 72 hrs by SYBR Green dye based fluorescence assay; type: functional, organism-based; conditions: Erythrocyte
Plasmodium falciparum [20] = test: Antiplasmodial activity against lab-derived MMV390048 resistant Plasmodium falciparum Dd2-Pfpi4K mutant infected in human RBC assessed as parasite growth inhibition incubated for 72 hrs by SYBR Green dye based fluorescence assay; type: functional, organism-based; conditions: Erythrocyte
Plasmodium falciparum [21] = test: Antiplasmodial activity against Plasmodium falciparum NF54 infected in human RBC assessed as parasite growth inhibition incubated for 72 hrs by SYBR Green dye based fluorescence assay; type: functional, organism-based; conditions: NF54, Erythrocyte
Plasmodium falciparum [22] = test: Antiplasmodial activity against chloroquine resistant Plasmodium falciparum Dd2-GC03 mutant replaced with 3D7 pfcrt sequence at endogenous pfcrt Dd2 locus infected in human RBC assessed as parasite growth inhibition incubated for 72 hrs by SYBR Green dye based fluorescence assay; type: functional, organism-based; conditions: Erythrocyte
In short: (§3)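 Gene-edited Dd2 lines with the endogenous pfcrt locus replaced by zinc-finger nuclease editing. Concentration-response curves run with technical duplicates at each concentration; values are the average of two biological replicates, with std dev given where more replicates were collected.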

Plasmodium falciparum [23] = test: Antiplasmodial activity against chloroquine and pyrimethamine resistant Plasmodium falciparum 7G8 infected in human RBC assessed as parasite growth inhibition incubated for 72 hrs by SYBR Green dye based fluorescence assay; type: functional, organism-based; conditions: 7G8, Erythrocyte
Plasmodium falciparum [24] = test: Antiplasmodial activity against Plasmodium falciparum 3D7 assessed as parasite growth inhibition incubated for 48 hrs followed by compound washout further infected in RBC cells for 28 days by hemocrit analysis; type: functional, organism-based
Plasmodium falciparum [25] = test: Antiplasmodial activity against chloroquine resistant Plasmodium falciparum Dd2-Dd2 mutant replaced with recombinant Dd2 sequence at endogenous pfcrt Dd2 locus infected in human RBC assessed as parasite growth inhibition incubated for 72 hrs by SYBR Green dye based fluorescence assay; type: functional, organism-based; conditions: Erythrocyte; in short: as §3
Plasmodium falciparum [26] = test: Antiplasmodial activity against lab-derived ELQ300 resistant Plasmodium falciparum Dd2-PfCytB mutant infected in human RBC assessed as parasite growth inhibition incubated for 72 hrs by SYBR Green dye based fluorescence assay; type: functional, organism-based; conditions: Erythrocyte
Plasmodium falciparum [27] = test: Antiplasmodial activity against chloroquine, atovaquone and pyrimethamine resistant Plasmodium falciparum TM90C2B infected in human RBC assessed as parasite growth inhibition incubated for 72 hrs by SYBR Green dye based fluorescence assay; type: functional, organism-based; conditions: Erythrocyte
Plasmodium falciparum [28] = test: Antiplasmodial activity against chloroquine and piperaquine resistant Plasmodium falciparum Dd2-M343L mutant replaced with endogenous pfcrt locus with the recombinant Dd2 sequence and the PPQ resistance-conferring M343L at endogenous pfcrt Dd2 locus infected in human RBC assessed as parasite growth inhibition incubated for 72 hrs by SYBR Green dye based fluorescence assay; type: functional, organism-based; conditions: Erythrocyte; in short: as §3
Plasmodium falciparum [29] = test: Antiplasmodial activity against chloroquine and pyrimethamine resistant Plasmodium falciparum K1 infected in human RBC assessed as parasite growth inhibition incubated for 72 hrs by SYBR Green dye based fluorescence assay; type: functional, organism-based; conditions: K1, Erythrocyte
Plasmodium falciparum [30] = test: Antiplasmodial activity against piperaquine and pyrimethamine resistant Plasmodium falciparum RF12 infected in human RBC assessed as parasite growth inhibition incubated for 72 hrs by SYBR Green dye based fluorescence assay; type: functional, organism-based; conditions: RF12, Erythrocyte

Structure (SMILES) | EC50 (Plasmodium falciparum [1]) [µM] | solubility kinetic [2] [µg/mL] | solubility kinetic [4] [µg/mL] | EC50 (Plasmodium falciparum [6]) [µM] | Activity (Plasmodium falciparum [9]) | IC50 (Hemozoin) [µM] | Activity (Plasmodium falciparum [10]) | EC50 (Plasmodium falciparum [11]) [µM] | CC50 at 72 h [12] [µM] | other results
Cc1ccccc1N(C)C(=O)C(c1cccnc1)N(Cc1cc(C(F)(F)F)ccc1F)C1CC1 (racemic) | 0.46 | 1.5 (≈ 3.18 µM) | > 47 | 0.31 |  |  |  |  |  | EC50 (Plasmodium berghei): 7 µM; CC50 (HepG2): > 30 µM; EC50 (Plasmodium falciparum [3]): 60 µM; EC50 (Plasmodium falciparum [5]): > 25 µM; CLH [7]: 548 µL/min/mg
CCN(CC)CCCC(C)Nc1ccnc2cc(Cl)ccc12 (stereo unspecified) [CHLOROQUINE] |  |  |  | 0.014 | Active | 19 | Active | 0.021 | > 30 | inhibition (Plasmodium falciparum [8]): Dde; inhibition (Plasmodium falciparum [13]): Dde; inhibition (Plasmodium falciparum [14]): Dde; inhibition (Plasmodium falciparum [15]): Dde
Cc1ccccc1-n1nnnc1C(c1cncnc1)N(Cc1cccc(C(F)(F)F)c1)C1CC1 (racemic) | 1.8 | 1.5 (≈ 3.22 µM) | 1.5 (≈ 3.22 µM) | 0.4 |  | 310 |  | 1.7 | 33 | fold change (FC) [16]: 6; EC50 (Plasmodium falciparum [17]): 1.6 µM; EC50 (Plasmodium falciparum [18]): 1.8 µM; EC50 (Plasmodium falciparum [19]): 2 µM; EC50 (Plasmodium falciparum [20]): 2 µM; EC50 (Plasmodium falciparum [21]): 0.83 µM; EC50 (Plasmodium falciparum [22]): 4.8 µM; EC50 (Plasmodium falciparum [23]): 0.16 µM; Activity (Plasmodium falciparum [24]): Active; EC50 (Plasmodium falciparum [25]): 2.4 µM; EC50 (Plasmodium falciparum [26]): 2 µM; EC50 (Plasmodium falciparum [27]): 0.66 µM; EC50 (Plasmodium falciparum [28]): 0.9 µM; EC50 (Plasmodium falciparum [29]): 0.46 µM; EC50 (Plasmodium falciparum [30]): 1.1 µM
O=C1C(O)=C([C@H]2CC[C@H](c3ccc(Cl)cc3)CC2)C(=O)c2ccccc21 [ATOVAQUONE] |  |  |  | 0.0013 | Active |  | Active | 0.001 | > 30 | 
C[C@@H]1CC[C@H]2[C@@H](C)C(=O)O[C@@H]3O[C@@]4(C)CC[C@@H]1[C@]32OO4 [ARTEMISININ] |  |  |  | 0.013 | Active |  | Active | 0.03 | > 30 | 
